Results published in ChEMBL document CHEMBL3045825, “Synthesis, fungicidal activity, and structure-activity relationship of 2-oxo- and 2-hydroxycycloalkylsulfonamides” (J Agric Food Chem, 2010).
≈ marks a conversion by molar mass, not a printed value.

What was measured:
Botrytis cinerea [1] = assay: Fungicidal activity against Botryotinia fuckeliana assessed as inhibition of mycelial growth; format: functional, organism-based
Botrytis cinerea [2] = assay: Fungicidal activity against Botryotinia fuckeliana grown on compound pre-treated cucumber leaves assessed as control efficiency against gray mold disease on leaves at 500 ug/mL; format: functional
How it was run: (§1)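 Cucumber leaves sprayed with formulation diluted in water (500, 125, 31.25 μg/mL), air-dried, then upper surface inoculated with 6 mm plugs of B. cinerea Pers. maintained on PDA. Disease spot diameter measured; control efficiency from inhibition-rate equation. Procedure repeated 3 times, 9 replicates; procymidone and pyrimethanil (95%) positive controls.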

Botrytis cinerea [3] = assay: Fungicidal activity against Botryotinia fuckeliana assessed as inhibition spore germination; format: functional, organism-based
How it was run: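 Conidial germination on microscope slides: B. cinerea conidia about 2×10⁵ spores/mL in 0.05% Tween 80; acetone stock (5000 μg/mL) diluted in suspension to final 200, 50, 12.5, 3.12, 0.78 μg/mL. 30 μL on concave slide, humid chamber 23 °C, 100% RH, 8 h; germinated conidia counted in five fields. Three replicates; procymidone positive control.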

Botrytis cinerea [4] = assay: Fungicidal activity against Botryotinia fuckeliana grown on compound pre-treated cucumber leaves assessed as control efficiency against gray mold disease on leaves at 31.25 ug/mL; format: functional; how it was run: as §1
Botrytis cinerea [5] = assay: Fungicidal activity against Botryotinia fuckeliana grown on compound pre-treated cucumber leaves assessed as control efficiency against gray mold disease on leaves at 125 ug/mL; format: functional; how it was run: as §1
Botrytis cinerea [6] = assay: Potency index, ratio of EC80 for procymidone to EC80 for test compound against Botryotinia fuckeliana assessed as inhibition of mycelial growth; format: functional

O=S(=O)(Nc1cc(C(F)(F)F)ccc1C(F)(F)F)C1CCCCC1O (configuration not stated) showed an EC50 (Botrytis cinerea [1]) of 2.53 µg/mL (≈ 6.47 µM) and an EC80 (Botrytis cinerea [1]) of 16 µg/mL (≈ 40.9 µM).
With O=S(=O)(Nc1ccc(Cl)cc1C(F)(F)F)C1CCCC1O (configuration not stated) the Efficacy (Botrytis cinerea [2]) was 81.12%, the EC50 (Botrytis cinerea [3]) was 5.29 µg/mL (≈ 15.4 µM) and the EC80 (Botrytis cinerea [3]) was 43 µg/mL (≈ 125 µM). For the same compound, the EC50 (Botrytis cinerea [1]) was 36.4 µg/mL (≈ 106 µM), the EC80 (Botrytis cinerea [1]) was 64.4 µg/mL (≈ 187 µM) and the Efficacy (Botrytis cinerea [4]) was 62.44%. For the same compound, the Efficacy (Botrytis cinerea [5]) was 68.9%.
O=C1CCCCCCC1S(=O)(=O)Nc1ccc(Cl)cc1C(F)(F)F (configuration not stated) showed an Efficacy (Botrytis cinerea [2]) of 67.72%, a Ratio (Botrytis cinerea [6]) of 1.03 and an EC50 (Botrytis cinerea [3]) of 19 µg/mL (≈ 49.4 µM). The EC80 (Botrytis cinerea [3]) was 549 µg/mL (≈ 1430 µM), the EC50 (Botrytis cinerea [1]) was 1.22 µg/mL (≈ 3.18 µM) and the EC80 (Botrytis cinerea [1]) was 2.88 µg/mL (≈ 7.5 µM). The Efficacy (Botrytis cinerea [4]) was 64.79% and the Efficacy (Botrytis cinerea [5]) was 67.14%.
In the case of Cc1ccc(NS(=O)(=O)C2CCCCC2O)cc1 (configuration not stated), the EC50 (Botrytis cinerea [1]) is reported as 18 µg/mL (≈ 66.9 µM) and the EC80 (Botrytis cinerea [1]) is reported as 65.4 µg/mL (≈ 243 µM).
For O=S(=O)(Nc1ccc(Cl)cc1C(F)(F)F)C1CCCCCC1O (configuration not stated), the Efficacy (Botrytis cinerea [2]) was 95.01%, the EC50 (Botrytis cinerea [3]) was 77 µg/mL (≈ 207 µM) and the EC80 (Botrytis cinerea [3]) was greater than 1000 µg/mL. It also gave an EC50 (Botrytis cinerea [1]) of 0.85 µg/mL (≈ 2.29 µM), an EC80 (Botrytis cinerea [1]) of 5.27 µg/mL (≈ 14.2 µM) and an Efficacy (Botrytis cinerea [4]) of 74.77%. For the same compound, the Efficacy (Botrytis cinerea [5]) was 92.67%.
Compound O=C1CCCCCC1S(=O)(=O)Nc1ccc(Cl)cc1C(F)(F)F (configuration not stated) has an Efficacy (Botrytis cinerea [2]) of 49.53%, an EC50 (Botrytis cinerea [3]) of 18.1 µg/mL (≈ 48.9 µM) and an EC80 (Botrytis cinerea [3]) of 388 µg/mL (≈ 1050 µM). It also gave an EC50 (Botrytis cinerea [1]) of 0.8 µg/mL (≈ 2.16 µM), an EC80 (Botrytis cinerea [1]) of 3.7 µg/mL (≈ 10 µM) and an Efficacy (Botrytis cinerea [4]) of 11.97%. For the same compound, the Efficacy (Botrytis cinerea [5]) was 21.95%.
O=S(=O)(Nc1ccc(Br)cc1)C1CCCCC1O (configuration not stated) gave an EC50 (Botrytis cinerea [1]) of 7.07 µg/mL (≈ 21.2 µM) and an EC80 (Botrytis cinerea [1]) of 21.4 µg/mL (≈ 64 µM).
Work on O=S(=O)(Nc1ccccc1Br)C1CCCCC1O (configuration not stated) yielded an EC50 (Botrytis cinerea [1]) of 11 µg/mL (≈ 32.9 µM) and an EC80 (Botrytis cinerea [1]) of 250 µg/mL (≈ 749 µM).
O=S(=O)(Nc1ccccc1)C1CCCCC1O (configuration not stated) showed an EC50 (Botrytis cinerea [1]) of 22.9 µg/mL (≈ 89.7 µM) and an EC80 (Botrytis cinerea [1]) of 443 µg/mL (≈ 1740 µM).
O=S(=O)(Nc1ccc(C(F)(F)F)cc1)C1CCCCC1O (configuration not stated) was tested, and the EC50 (Botrytis cinerea [1]) was 8.79 µg/mL (≈ 27.2 µM) and the EC80 (Botrytis cinerea [1]) was 65.9 µg/mL (≈ 204 µM).
In the case of O=C1CCCCCCCCCCC1S(=O)(=O)Nc1ccc(Cl)cc1C(F)(F)F (configuration not stated), the Efficacy (Botrytis cinerea [2]) is reported as 97.07%, the EC50 (Botrytis cinerea [3]) is reported as 3.24 µg/mL (≈ 7.36 µM) and the EC80 (Botrytis cinerea [3]) is reported as 115 µg/mL (≈ 260 µM). For the same compound, the EC50 (Botrytis cinerea [1]) was 1.94 µg/mL (≈ 4.41 µM), the EC80 (Botrytis cinerea [1]) was 39.8 µg/mL (≈ 90.5 µM) and the Efficacy (Botrytis cinerea [4]) was 82.98%. The Efficacy (Botrytis cinerea [5]) was 95.6%.
O=C1CCCC1S(=O)(=O)Nc1ccc(Cl)cc1C(F)(F)F (configuration not stated) showed an Efficacy (Botrytis cinerea [2]) of 74.77%, an EC50 (Botrytis cinerea [3]) of 4.21 µg/mL (≈ 12.3 µM) and an EC80 (Botrytis cinerea [3]) of 227 µg/mL (≈ 663 µM). For the same compound, the EC50 (Botrytis cinerea [1]) was 2.5 µg/mL (≈ 7.32 µM), the EC80 (Botrytis cinerea [1]) was 15.1 µg/mL (≈ 44.1 µM) and the Efficacy (Botrytis cinerea [4]) was 60.68%. For the same compound, the Efficacy (Botrytis cinerea [5]) was 72.42%.
O=S(=O)(Nc1ccc(Cl)c(Cl)c1)C1CCCCC1O (configuration not stated) showed an EC50 (Botrytis cinerea [1]) of 7.8 µg/mL (≈ 24.1 µM) and an EC80 (Botrytis cinerea [1]) of 25.5 µg/mL (≈ 78.6 µM).
CCc1cccc(C)c1NS(=O)(=O)C1CCCCC1O (configuration not stated) gave an EC50 (Botrytis cinerea [1]) of 105 µg/mL (≈ 352 µM) and an EC80 (Botrytis cinerea [1]) greater than 10000 µg/mL.
O=S(=O)(Nc1cc(C(F)(F)F)cc(C(F)(F)F)c1)C1CCCCC1O (configuration not stated) was tested, and the EC50 (Botrytis cinerea [1]) was 4.44 µg/mL (≈ 11.3 µM) and the EC80 (Botrytis cinerea [1]) was 14.6 µg/mL (≈ 37.4 µM).
Work on O=S(=O)(Nc1ccc(Cl)cc1Cl)C1CCCCC1O (configuration not stated) yielded an EC50 (Botrytis cinerea [1]) of 53.2 µg/mL (≈ 164 µM) and an EC80 (Botrytis cinerea [1]) of 518 µg/mL (≈ 1600 µM).
O=S(=O)(Nc1ccc(Cl)cc1C(F)(F)F)C1CCCCCCCCCCC1O (configuration not stated) was tested, and the Efficacy (Botrytis cinerea [2]) was 26.06%, the EC50 (Botrytis cinerea [3]) was 420 µg/mL (≈ 950 µM) and the EC80 (Botrytis cinerea [3]) was greater than 1000 µg/mL. The EC50 (Botrytis cinerea [1]) was 5.72 µg/mL (≈ 12.9 µM), the EC80 (Botrytis cinerea [1]) was 49.4 µg/mL (≈ 112 µM) and the Efficacy (Botrytis cinerea [4]) was 8.45%. The Efficacy (Botrytis cinerea [5]) was 15.49%.
In the case of Cc1ccc(NS(=O)(=O)C2CCCCC2O)c(C)c1 (configuration not stated), the EC50 (Botrytis cinerea [1]) is reported as 21.5 µg/mL (≈ 75.8 µM) and the EC80 (Botrytis cinerea [1]) is reported as 332 µg/mL (≈ 1170 µM).
For O=S(=O)(Nc1ccc(Cl)cc1C(F)(F)F)C1CCCCCCC1O (configuration not stated), the Efficacy (Botrytis cinerea [2]) was 94.42%, the Ratio (Botrytis cinerea [6]) was 1.18 and the EC50 (Botrytis cinerea [3]) was 23.6 µg/mL (≈ 61.2 µM). The EC80 (Botrytis cinerea [3]) was 693 µg/mL (≈ 1800 µM), the EC50 (Botrytis cinerea [1]) was 1.09 µg/mL (≈ 2.83 µM) and the EC80 (Botrytis cinerea [1]) was 2.5 µg/mL (≈ 6.48 µM). It also gave an Efficacy (Botrytis cinerea [4]) of 91.49% and an Efficacy (Botrytis cinerea [5]) of 93.55%.
COc1ccc(OC)c(NS(=O)(=O)C2CCCCC2O)c1 (configuration not stated) showed an EC50 (Botrytis cinerea [1]) of 22.3 µg/mL (≈ 70.7 µM) and an EC80 (Botrytis cinerea [1]) of 181 µg/mL (≈ 575 µM).
For O=S(=O)(Nc1ccccc1Cl)C1CCCCC1O (configuration not stated), the EC50 (Botrytis cinerea [1]) was 75.6 µg/mL (≈ 261 µM) and the EC80 (Botrytis cinerea [1]) was greater than 10000 µg/mL.
Cc1cc(C)nc(Nc2ccccc2)n1 [PYRIMETHANIL] showed an Efficacy (Botrytis cinerea [2]) of 100%, an Efficacy (Botrytis cinerea [4]) of 76.53% and an Efficacy (Botrytis cinerea [5]) of 82.98%.
Compound O=S(=O)(Nc1ccccc1F)C1CCCCC1O (configuration not stated) has an EC50 (Botrytis cinerea [1]) of 24 µg/mL (≈ 87.8 µM) and an EC80 (Botrytis cinerea [1]) of 84.2 µg/mL (≈ 308 µM).
Work on Cc1cc(F)ccc1NS(=O)(=O)C1CCCCC1O (configuration not stated) yielded an EC50 (Botrytis cinerea [1]) of 34.1 µg/mL (≈ 119 µM) and an EC80 (Botrytis cinerea [1]) of 310 µg/mL (≈ 1080 µM).
Compound O=C1CCCCC1S(=O)(=O)Nc1ccc(Cl)cc1C(F)(F)F (configuration not stated) has an Efficacy (Botrytis cinerea [2]) of 28.99%, an EC50 (Botrytis cinerea [3]) of 4.21 µg/mL (≈ 11.8 µM) and an EC80 (Botrytis cinerea [3]) of 124 µg/mL (≈ 349 µM). The EC50 (Botrytis cinerea [1]) was 2.16 µg/mL (≈ 6.07 µM), the EC80 (Botrytis cinerea [1]) was 5.2 µg/mL (≈ 14.6 µM) and the Efficacy (Botrytis cinerea [4]) was 16.08%. The Efficacy (Botrytis cinerea [5]) was 20.78%.
O=S(=O)(Nc1ccc(Cl)cc1C(F)(F)F)C1CCCCC1O (configuration not stated) showed an Efficacy (Botrytis cinerea [2]) of 93.54%, an EC50 (Botrytis cinerea [3]) of 40.1 µg/mL (≈ 112 µM) and an EC80 (Botrytis cinerea [3]) of 260 µg/mL (≈ 727 µM). It also gave an EC50 (Botrytis cinerea [1]) of 3.37 µg/mL (≈ 9.42 µM), an EC80 (Botrytis cinerea [1]) of 14.3 µg/mL (≈ 39.9 µM) and an Efficacy (Botrytis cinerea [4]) of 53.05%. For the same compound, the Efficacy (Botrytis cinerea [5]) was 72.42%.
O=S(=O)(Nc1ccc(Cl)cc1)C1CCCCC1O (configuration not stated) showed an EC50 (Botrytis cinerea [1]) of 7.38 µg/mL (≈ 25.5 µM) and an EC80 (Botrytis cinerea [1]) of 86.5 µg/mL (≈ 298 µM).
CC12CC1(C)C(=O)N(c1cc(Cl)cc(Cl)c1)C2=O (configuration not stated) [PROCYMIDONE] was tested, and the Efficacy (Botrytis cinerea [2]) was 91.78%, the EC50 (Botrytis cinerea [1]) was 0.99 µg/mL (≈ 3.48 µM) and the EC80 (Botrytis cinerea [1]) was 2.96 µg/mL (≈ 10.4 µM). It also gave an Efficacy (Botrytis cinerea [4]) of 61.27% and an Efficacy (Botrytis cinerea [5]) of 73.59%.
